Rows were chosen to be rich in hits. Some 2.2% of all compounds tested hit in one or more screens of this group.
PfG6PD inh – PfG6PD (Plasmodium falciparum) enzyme inhibition | PfGluPho enzyme, NADPH resazurin-diaphorase fluorescence | inhibition, % at 20 µM | 350,000 compounds, 0.78% hits | AID 504690;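 active = inhibition reaching at least a set limit at 20 µM in the primary screen, cut at about 59% in these data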;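 also: 0% = DMSO wells with substrate and 100% = DMSO wells lacking glucose-6-phosphate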
PfM18AAP inh-1 – blocks P. falciparum M18 aspartyl aminopeptidase; recombinant PfM18AAP, H-Glu-NHMec fluorogenic cleavage; inhibition, % at 7.35 µM; 290,000 compounds, 1.2% hits;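 active = inhibition above the campaign mean inhibition over all tested compounds plus 3 SD, cut at about 28% in these data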;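 also: 0% = plate median of test compound wells and 100% = 2 mM ZnCl2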
Neddyl block – blocks human cullin neddylation; P61081+Q13564; TR-FRET cullin neddylation, biochemical; inhibition, % at 25 µM; 360,000 compounds, 0.58% hits; in the data active = inhibition above about 36%
HKDC1 inh – inhibitors of human hexokinase HKDC1 | Q2TB90 | recombinant HKDC1, G6PDH/diaphorase resazurin coupled fluorescence | inhibition, % at 20 µM | 340,000 compounds, 0.16% hits | AID 493160;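 active = inhibition above about 35% when tested at 20 µM, limit read from the data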;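 also: plate controls were DMSO wells with enzyme for no effect and DMSO wells lacking enzyme for full effect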
Target sequence (Q2TB90 whole entry, looked up): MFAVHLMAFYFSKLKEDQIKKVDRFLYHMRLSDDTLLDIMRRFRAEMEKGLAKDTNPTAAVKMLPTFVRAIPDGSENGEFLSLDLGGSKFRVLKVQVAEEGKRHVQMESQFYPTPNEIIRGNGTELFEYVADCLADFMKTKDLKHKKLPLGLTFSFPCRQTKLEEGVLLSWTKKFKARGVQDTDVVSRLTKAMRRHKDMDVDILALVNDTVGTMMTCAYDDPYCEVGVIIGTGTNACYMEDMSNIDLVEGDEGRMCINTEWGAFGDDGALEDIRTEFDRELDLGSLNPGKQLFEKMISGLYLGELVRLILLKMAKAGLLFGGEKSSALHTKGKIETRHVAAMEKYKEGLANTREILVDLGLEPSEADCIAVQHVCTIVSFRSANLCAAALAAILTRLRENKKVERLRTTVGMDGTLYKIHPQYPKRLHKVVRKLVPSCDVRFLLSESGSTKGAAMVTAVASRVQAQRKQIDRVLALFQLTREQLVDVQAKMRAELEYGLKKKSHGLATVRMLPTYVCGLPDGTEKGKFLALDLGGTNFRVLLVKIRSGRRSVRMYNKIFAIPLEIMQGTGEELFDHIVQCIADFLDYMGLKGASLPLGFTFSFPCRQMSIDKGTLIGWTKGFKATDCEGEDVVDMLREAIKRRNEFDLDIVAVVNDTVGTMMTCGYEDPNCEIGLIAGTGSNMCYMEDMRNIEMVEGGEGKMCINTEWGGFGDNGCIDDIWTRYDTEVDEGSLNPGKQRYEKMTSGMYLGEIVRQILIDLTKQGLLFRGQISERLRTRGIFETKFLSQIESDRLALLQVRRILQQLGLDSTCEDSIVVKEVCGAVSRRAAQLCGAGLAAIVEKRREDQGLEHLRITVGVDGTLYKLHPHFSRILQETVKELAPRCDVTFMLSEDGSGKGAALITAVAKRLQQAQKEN
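Test system: HK5 enzyme. Quantity: 5 µg/mL HK5 final. Reagent: glucose and ATP substrates. Schedule: 90 min reaction incubation at room temperature, dark. Technique: resazurin-to-resorufin fluorescence via G6PDH and diaphorase coupling, 525/613 nm. Control set: DMSO wells with and without enzyme mix.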
PfM18AAP inh-2 – confirmation of Plasmodium falciparum M18 aspartyl aminopeptidase inhibitors. AID 2170. inhibition, % at 7.35 µM. recombinant PfM18AAP, H-Glu-NHMec fluorogenic cleavage. 2,400 compounds, 28% hits. shares compounds with PfM18AAP inh-1;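 active = mean inhibition over replicate wells above the hit cutoff set for the earlier primary screen, cut at about 29% in these data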;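 also: 0% = median of test compound wells and 100% = 2 mM ZnCl2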
CTSL1 counter – counter-screen for PFM18AAP inhibitors: confirmation of human cathepsin L inhibitors | shares compounds with PfM18AAP inh-1 | purified cathepsin L1, Z-Leu-Arg-MCA fluorescence | inhibition, % at 5.96 µM | 2,400 tested, under 10 active;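 active = average inhibition across replicates above the hit cutoff set in the earlier primary screen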;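 also: 0% = median of test compound wells and 100% = Z-Phe-Ala-diazomethylketone 1 µM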
An asterisk follows results filed as active; / = no result given.

SMILES	PfG6PD inh	PfM18AAP inh-1	Neddyl block	HKDC1 inh	PfM18AAP inh-2	CTSL1 counter
COc1cccc(N/N=C/c2cccc(Br)c2O)c1	29.7	-2.3	5.4	1.9	/	/
CNC(=O)c1c[nH]c2ccc(S(=O)(=O)Nc3cccc(SC)c3)cc2c1=O	-22.7	-9.4	0.6	-1.2	/	/
O=C(Nc1nc(=O)c2ccccc2s1)c1ccccc1	35.9	42.9*	-241.6	0.5	-56.3	-8.4
CCOc1ccccc1/C=N/Nc1nc2c(N)ncnc2n1[C@H]1O[C@@H](CO)[C@H](O)[C@@H]1O	-9.0	36.2*	12.4	0.7	-25.5	3.9
O=C(c1ccc2nc(-c3ccco3)c(-c3ccco3)nc2c1)N1CCN(c2ccccc2)CC1	20.8	14.9	23.4	2.9	/	/
NNc1nnc2c3cc(F)ccc3n(CCc3ccccc3)c2n1	22.7	44.0*	-39.4	-7.0	3.0	5.9
Cc1ccc(CC2CC(=O)N(Cc3ccco3)C2=O)cc1 (stereo unspecified)	15.1	-1.9	1.2	-2.8	/	/
O=C1/C(=C/c2cccnc2)SC(=S)N1Nc1ccccc1	-6.6	36.8*	-0.1	-4.0	20.1	4.1
CS(=O)(=O)N1CCC(C(=O)Nc2cccc(Br)c2)CC1	-4.2	-7.2	-1.3	-6.3	/	/
CCN(CC)CCN(C(=O)c1ccc2c(c1)OCCO2)c1nc2cc3c(cc2s1)OCO3	6.6	1.1	2.3	3.3	/	/
Nc1ccc(S(=O)(=O)c2ccc(N)nc2)cc1	-5.5	/	9.1	-6.7	/	/
Cc1cc(O)c(N)c(C)c1Cl	40.5	50.1*	0.7	1.9	67.8*	-0.7
CCCc1nnc(NC(=O)CSc2ncn[nH]2)s1	4.2	39.6*	-5.0	-6.2	44.3*	-9.7
COc1ccc(/C=N/NC(=O)Cn2nnc3ccccc32)cc1OC	-13.4	-5.6	-12.7	1.8	/	/
COc1cc(NC(=O)COC(=O)c2ccccc2SCC(=O)N2CCCC2)cc(OC)c1	-24.2	/	10.4	7.5	/	/
COc1cc2c(cc1O)C(Cc1ccc(O)cc1)[N+](C)([O-])CC2 (stereo unspecified)	11.1	/	1.7	-3.4	/	/
NC(=O)c1c(NC(=S)Nc2ccc(F)cc2)sc2c1CCCC2	17.4	35.0*	-50.7	-6.3	2.5	5.5
Cc1cnc(C(=O)OCc2nc3ccccc3o2)cn1	-16.6	/	9.3	-4.2	/	/
N#CCC(=O)N/N=C/c1cc(Br)ccc1OCc1cccc2ccccc12	17.2	8.2	2.7	-0.5	/	/
Cc1cccc(C(=O)Nc2ccc3c(c2)ncn3C)c1	-3.0	-2.5	6.9	2.5	/	/
COc1cc2nc(CSc3ncn[nH]3)[nH]c(=O)c2cc1OC	2.1	62.7*	-5.4	2.6	65.9*	-4.3
O=C(COC(=O)c1n[nH]c(=O)c2ccccc12)Nc1ccccc1	-17.9	/	-12.8	3.1	/	/
CN(C)/C=C(\C#N)C(=O)N/N=C/c1ccc(Cl)cc1	-4.2	0.7	-5.2	12.1	/	/
CC1(C)CC(=O)C/C(=N\NC(=S)NCc2ccccc2)C1	15.5	43.4*	-8.1	-15.4	37.7*	2.2
Oc1cccc(/C=N/N2CCCCC2)c1O	-12.7	44.7*	-5.5	8.5	21.5	-3.1
SMILES	PfG6PD inh	PfM18AAP inh-1	Neddyl block	HKDC1 inh	PfM18AAP inh-2	CTSL1 counter
CN(C)C(=S)Nc1ccc2c(c1)OCO2	50.0	37.6*	0.3	2.3	5.0	1.4
O=C(OCC(=O)N1CCOCC1)c1cccc(S(=O)(=O)Nc2ccc(F)cc2)c1	-4.9	/	-5.4	-4.0	/	/
Cc1cccc(NC(=O)C(C)Sc2ncnc3sccc23)c1 (stereo unspecified)	10.2	/	-6.0	/	/	/
Cc1ccc(C2CC(=O)N3CN(c4ccc(Br)cc4)CSC3=C2C#N)o1 (stereo unspecified)	54.5	37.2*	-17.9	-0.1	-4.2	1.9
Cc1ccc2[nH]c3c(c2c1)CCC3=O	-3.0	2.2	/	-4.4	/	/
O=C(NNc1cccc([N+](=O)[O-])c1)/C(=C\c1cccnc1)NC(=O)c1ccccc1	13.7	46.2*	-29.7	0.1	10.3	1.4
COc1ccc(-c2c(NC(=O)CC(C)C)n(C)c3ccccc3c2=O)cc1OC	0.7	1.4	3.3	-5.4	/	/
O=C1NC[C@H](CCCCN2C[C@H](Cc3ccccc3)N(CC3CCCCC3)C(=O)C2=O)N(CC2CCCCC2)C1=O	/	/	0.1	/	/	/
CCN1CCN(c2ccc(S(=O)(=O)N3CCCCC3)cc2NC(=O)/C=C/c2ccc(Cl)cc2)CC1	19.1	/	-11.9	3.0	/	/
O=C(CSc1nc2c(c(=O)n1-c1ccccc1)SCC2)NCC1CCCO1 (stereo unspecified)	-2.1	-0.6	-13.0	-2.5	/	/
S=c1[nH]c(-c2ccccc2)cn1/N=C/c1ccncc1	53.0	51.3*	-15.2	2.2	42.7*	-7.5
O=C(NN1C(=O)CSC1=S)C(=O)NN1C(=O)CSC1=S	-45.7	40.7*	-5.2	-36.7	52.4*	-1.5
COc1cccc(C(=O)/C=C/Nc2cc(C)ccc2O)c1	14.9	68.5*	-9.5	6.2	-24.2	2.9
Cc1ccc2cc(CN(Cc3ccc4c(c3)OCO4)Cc3nnnn3Cc3ccco3)c(=O)[nH]c2c1	-0.4	2.5	-14.1	-3.2	/	/
Cc1cc(C(=O)N2CCCC(N3CCN(Cc4ccc5c(c4)OCO5)CC3)C2)n[nH]1 (stereo unspecified)	-5.1	-7.6	-4.2	-0.8	/	/
Cc1cccc2sc(NNC(=O)c3ccc(S(=O)(=O)N4CC(C)CC(C)C4)cc3)nc12 (stereo unspecified)	4.3	32.0*	18.1	-23.5	-29.1	0.3
CCOC(=O)CN1C(=O)S/C(=C\c2ccc(-c3cccc(C(=O)O)c3C)o2)C1=O	16.4	/	8.5	3.5	/	/
NN1C(=O)/C(=C\c2ccco2)SC1=S	11.1	33.7*	2.9	-3.6	-20.2	-0.7
O=[N+]([O-])c1ccc(N/N=C/c2cn(Cc3ccc(F)cc3)c3ccccc23)nc1	7.3	40.1*	-16.9	0.6	-35.4	-0.8
COc1cc(C2Oc3cc(C4Oc5cc(O)cc(O)c5C(=O)C4O)ccc3OC2CO)ccc1O (stereo unspecified)	-0.3	-1.5	-18.1	-0.3	/	/
CC(=O)Oc1cc(O)c2c(c1)OC(c1ccc(OC(C)=O)c(OC(C)=O)c1)C(OC(C)=O)C2=O (stereo unspecified)	-50.3	54.3*	3.5	7.1	30.9*	-21.4
Cc1c(NC(=S)N/N=C/c2ccc(O)cc2)c(=O)n(-c2ccccc2)n1C	-4.0	34.6*	-11.4	-8.5	5.9	7.8
CN(C)c1ccc(/C=N/Nc2ccc(-n3ccnc3)nn2)cc1	30.8	34.4*	-17.4	-1.2	-38.7	8.1
COc1ccc(-n2c(CNC(=O)COc3ccccc3)n[nH]c2=S)cc1	32.1	32.7*	-0.9	-7.0	4.0	-0.6
COc1c2occc2c(OC)c2c(=O)cc(C)oc12	-6.1	-5.7	4.9	-7.3	/	/
SMILES	PfG6PD inh	PfM18AAP inh-1	Neddyl block	HKDC1 inh	PfM18AAP inh-2	CTSL1 counter
CCCc1cc(=O)oc2c(C)c(OCC(=O)N3CCC(C(N)=O)CC3)ccc12	1.7	-3.5	36.4	-2.5	/	/
COc1cc(/C=N/NC(=S)Nc2cccc(C(=O)O)c2)ccc1O	11.5	19.9	-1.2	16.5	/	/
COc1cc(/C=N/Nc2nc3ccccc3o2)cc(OC)c1O	34.3	42.8*	10.2	5.5	22.6	4.4
Cc1nc2oc3c(NCc4ccccn4)ncnc3c2c2c1COC(C)(C)C2	22.9	-0.8	/	21.9	/	/
Cc1c(C)n(C(=O)CSc2ncn[nH]2)c2ccccc12	0.0	82.7*	2.2	0.4	52.2*	6.0
CC(=O)c1c(C)[nH]c(C(=O)NCCc2ccc(Cl)cc2)c1C	8.9	60.6*	-0.4	-12.7	-47.4	-1.2
O=S(=O)(c1ccc(NC(=S)N2CCN(c3ccc(O)cc3)CC2)cc1)N1CCOCC1	50.1	33.7*	-0.3	2.0	2.2	-4.9

Screens deposited in PubChem BioAssay by several laboratories.
